Measurements taken from ChEMBL document CHEMBL1146375, “Synthetic studies on novel benzimidazolopeptides with antimicrobial, cytotoxic and anthelmintic potential” (2007).
In brackets after ≈: the same amount, converted by molar mass.

test system: Bacillus subtilis; assay: Antibacterial activity against Bacillus subtilis NCIM 2063 after 18 hrs by disc diffusion method; type: functional; settings: not given
In short: (§1)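 Modified Kirby-Bauer disc diffusion. Plates inoculated with spore suspension (about 6 × 10⁴ spores mL^-1). Sterile 6 mm paper discs carried test samples at 10 mg mL^-1; ciprofloxacin disc as reference, DMF disc as negative control. Plates held 18 h at 37 °C. Inhibition zone diameters (mm) averaged over triplicate sets.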

SMILES	inhibition zone (IZ)
Cc1cc2nc(-c3ccc(O)c(C(=O)N[C@@H](C)C(=O)N[C@H](C(=O)N[C@@H](C)C(=O)O)C(C)C)c3)[nH]c2cc1C	14 mm

test system: Staphylococcus aureus; assay: Antibacterial activity against Staphylococcus aureus NCIM 2079 after 18 hrs by disc diffusion method; type: functional; settings: not given; in short: as §1

SMILES	inhibition zone (IZ)
Cc1cc2nc(-c3ccc(O)c(C(=O)N[C@@H](C)C(=O)N[C@H](C(=O)N[C@@H](C)C(=O)O)C(C)C)c3)[nH]c2cc1C	11 mm

test system: Pseudomonas aeruginosa; assay: Antibacterial activity against Pseudomonas aeruginosa NCIM 2034 after 18 hrs by disc diffusion method; type: functional; settings: not given; in short: as §1

SMILES	inhibition zone (IZ)
Cc1cc2nc(-c3ccc(O)c(C(=O)N[C@@H](C)C(=O)N[C@H](C(=O)N[C@@H](C)C(=O)O)C(C)C)c3)[nH]c2cc1C	21 mm

test system: Escherichia coli; assay: Antibacterial activity against Escherichia coli NCIM 2065 after 18 hrs by disc diffusion method; type: functional; settings: not given; in short: as §1

SMILES	inhibition zone (IZ)
Cc1cc2nc(-c3ccc(O)c(C(=O)N[C@@H](C)C(=O)N[C@H](C(=O)N[C@@H](C)C(=O)O)C(C)C)c3)[nH]c2cc1C	17 mm

test system: Candida albicans; assay: Antifungal activity against Candida albicans MUCC 29 after 48 hrs by disc diffusion method; type: functional; settings: not given
In short: (§2)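 Agar well diffusion on plates inoculated with spore suspension in normal saline from cultures on Sabouraud's broth. Wells punched and loaded with test samples or griseofulvin at 10 mg mL^-1, with DMSO as negative control. Incubated 48 h at 37 °C.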

SMILES	inhibition zone (IZ)
Cc1cc2nc(-c3ccc(O)c(C(=O)N[C@@H](C)C(=O)N[C@H](C(=O)N[C@@H](C)C(=O)O)C(C)C)c3)[nH]c2cc1C	19 mm

test system: Microsporum audouinii; assay: Antifungal activity against Microsporum audouinii MUCC 545 after 48 hrs by disc diffusion method; type: functional; settings: not given; in short: as §2

SMILES	inhibition zone (IZ)
Cc1cc2nc(-c3ccc(O)c(C(=O)N[C@@H](C)C(=O)N[C@H](C(=O)N[C@@H](C)C(=O)O)C(C)C)c3)[nH]c2cc1C	11 mm

test system: Trichophyton benhamiae; assay: Antifungal activity against Trichophyton mentagrophytes MUCC 665 after 48 hrs by disc diffusion method; type: functional, Arthroderma benhamiae; settings: not given; in short: as §2

SMILES	inhibition zone (IZ)
Cc1cc2nc(-c3ccc(O)c(C(=O)N[C@@H](C)C(=O)N[C@H](C(=O)N[C@@H](C)C(=O)O)C(C)C)c3)[nH]c2cc1C	15 mm

test system: Aspergillus niger; assay: Antifungal activity against Aspergillus niger MUCC 177 after 48 hrs by disc diffusion method; type: functional; settings: not given; in short: as §2

SMILES	inhibition zone (IZ)
Cc1cc2nc(-c3ccc(O)c(C(=O)N[C@@H](C)C(=O)N[C@H](C(=O)N[C@@H](C)C(=O)O)C(C)C)c3)[nH]c2cc1C	17 mm

test system: Bacillus subtilis; assay: Antibacterial activity against Bacillus subtilis NCIM 2063 after 18 hrs by tube dilution method; type: functional; settings: NCIM 2063, 18 h
In short: (§3)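 Tube dilution MIC. Stock diluted in sterile broth to seven concentrations from 200 to 3.1 […]. Each tube inoculated with one loopful of test bacterium and incubated 18 h at 37 °C. MIC read from presence or absence of growth.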

SMILES	MIC
Cc1cc2nc(-c3ccc(O)c(C(=O)N[C@@H](C)C(=O)N[C@H](C(=O)N[C@@H](C)C(=O)O)C(C)C)c3)[nH]c2cc1C	6 µg/mL (≈ 11.5 µM)

test system: Staphylococcus aureus; assay: Antibacterial activity against Staphylococcus aureus NCIM 2079 after 18 hrs by tube dilution method; type: functional; settings: NCIM 2079, 18 h; in short: as §3

SMILES	MIC
Cc1cc2nc(-c3ccc(O)c(C(=O)N[C@@H](C)C(=O)N[C@H](C(=O)N[C@@H](C)C(=O)O)C(C)C)c3)[nH]c2cc1C	25 µg/mL (≈ 47.7 µM)

test system: Pseudomonas aeruginosa; assay: Antibacterial activity against Pseudomonas aeruginosa NCIM 2034 after 18 hrs by tube dilution method; type: functional; settings: NCIM 2034, 18 h; in short: as §3

SMILES	MIC
Cc1cc2nc(-c3ccc(O)c(C(=O)N[C@@H](C)C(=O)N[C@H](C(=O)N[C@@H](C)C(=O)O)C(C)C)c3)[nH]c2cc1C	6 µg/mL (≈ 11.5 µM)

test system: Escherichia coli; assay: Antibacterial activity against Escherichia coli NCIM 2065 after 18 hrs by tube dilution method; type: functional; settings: NCIM 2065, 18 h

SMILES	MIC
Cc1cc2nc(-c3ccc(O)c(C(=O)N[C@@H](C)C(=O)N[C@H](C(=O)N[C@@H](C)C(=O)O)C(C)C)c3)[nH]c2cc1C	25 µg/mL (≈ 47.7 µM)

test system: Candida albicans; assay: Antifungal activity against Candida albicans MUCC 29 after 48 hrs by tube dilution method; type: functional; settings: not given
In short: (§4)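 Tube dilution MIC as for bacteria (seven concentrations, 200–3.1 […]), with DMSO in place of DMF. Tubes inoculated with fungal culture and incubated 48 h at 37 °C. MIC read from presence or absence of growth.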

SMILES	MIC
Cc1cc2nc(-c3ccc(O)c(C(=O)N[C@@H](C)C(=O)N[C@H](C(=O)N[C@@H](C)C(=O)O)C(C)C)c3)[nH]c2cc1C	6 µg/mL (≈ 11.5 µM)

test system: Microsporum audouinii; assay: Antifungal activity against Microsporum audouinii MUCC 545 after 48 hrs by tube dilution method; type: functional; settings: not given; in short: as §4

SMILES	MIC
Cc1cc2nc(-c3ccc(O)c(C(=O)N[C@@H](C)C(=O)N[C@H](C(=O)N[C@@H](C)C(=O)O)C(C)C)c3)[nH]c2cc1C	6 µg/mL (≈ 11.5 µM)

test system: Trichophyton benhamiae; assay: Antifungal activity against Trichophyton mentagrophytes MUCC 665 after 48 hrs by tube dilution method; type: functional, Arthroderma benhamiae; settings: not given; in short: as §4

SMILES	MIC
Cc1cc2nc(-c3ccc(O)c(C(=O)N[C@@H](C)C(=O)N[C@H](C(=O)N[C@@H](C)C(=O)O)C(C)C)c3)[nH]c2cc1C	6 µg/mL (≈ 11.5 µM)

test system: Eudrilus; assay: Anthelmintic activity against Eudrilus sp. assessed as mean paralyzing time; type: functional; settings: not given
In short: (§5)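 Earthworms exposed to test suspensions at 2 mg mL^-1 (0.2% w/v), made by triturating compound with Tween 80 (0.5%) and distilled water, then mechanically stirred 30 min. Mebendazole suspension prepared alike as reference. Paralysis and death times recorded; death confirmed by no movement in 50 °C water. Means from triplicate sets.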

SMILES	Time
Cc1cc2nc(-c3ccc(O)c(C(=O)N[C@@H](C)C(=O)N[C@H](C(=O)N[C@@H](C)C(=O)O)C(C)C)c3)[nH]c2cc1C	25.18 min

test system: Eudrilus; assay: Anthelmintic activity against Eudrilus sp. assessed as mean death time; type: functional; settings: not given
In short: (§6)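 Earthworms exposed to test suspensions at 2 mg mL−1, prepared by triturating compound with Tween 80 (0.5%) and distilled water, stirring 30 min, then diluting to 0.2% w/v. Mebendazole suspension was made the same way. Death was confirmed by moving worms into 50 °C warm water and looking for movement. Mean death time (min) taken from triplicate sets.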

SMILES	Time
Cc1cc2nc(-c3ccc(O)c(C(=O)N[C@@H](C)C(=O)N[C@H](C(=O)N[C@@H](C)C(=O)O)C(C)C)c3)[nH]c2cc1C	36.14 min

test system: not listed separately; assay: Anthelmintic activity against Megascoplex konkanensis ICARBC 211 assessed as mean paralyzing time; type: functional; settings: not given; in short: as §5

SMILES	TIME
Cc1cc2nc(-c3ccc(O)c(C(=O)N[C@@H](C)C(=O)N[C@H](C(=O)N[C@@H](C)C(=O)O)C(C)C)c3)[nH]c2cc1C	0.42 h

test system: not listed separately; assay: Anthelmintic activity against Megascoplex konkanensis ICARBC 211 assessed as mean death time; type: functional; settings: not given; in short: as §5

SMILES	TIME
Cc1cc2nc(-c3ccc(O)c(C(=O)N[C@@H](C)C(=O)N[C@H](C(=O)N[C@@H](C)C(=O)O)C(C)C)c3)[nH]c2cc1C	0.57 h

test system: Pontoscolex corethrurus; assay: Anthelmintic activity against Pontoscolex corethrurus ICARBC 408 assessed as mean paralyzing time; type: functional; settings: not given; in short: as §5

SMILES	Time
Cc1cc2nc(-c3ccc(O)c(C(=O)N[C@@H](C)C(=O)N[C@H](C(=O)N[C@@H](C)C(=O)O)C(C)C)c3)[nH]c2cc1C	29.65 min

test system: Pontoscolex corethrurus; assay: Anthelmintic activity against Pontoscolex corethrurus ICARBC 408 assessed as mean death time; type: functional; settings: not given; in short: as §6

SMILES	Time
Cc1cc2nc(-c3ccc(O)c(C(=O)N[C@@H](C)C(=O)N[C@H](C(=O)N[C@@H](C)C(=O)O)C(C)C)c3)[nH]c2cc1C	41.6 min
